The source of these data is ChEMBL document CHEMBL3108772, “Discovery of Potent and Orally Active p53-MDM2 Inhibitors RO5353 and RO2468 for Potential Clinical Development” (ACS Med Chem Lett, 2014).

One data set has as its system SW480. Kind of data set: Antiproliferative activity against human SW480 cells expressing p53 mutant by MTT assay. For orientation: Tetrazolium assays rely on reduction of a dye to a coloured formazan, in cell work by metabolically active cells.
The subject of data set [1] is SJSA-1. Kind of data set: Antiproliferative activity against human SJSA cells expressing wild-type p53 by MTT assay.
A short description of data set [2]: Oral bioavailability in C57 mouse at 5 mg/kg. The class given is ADME, organism-based. As to conditions: in vivo. The procedure, abridged:
(§1)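 Single-dose PK in male C57 mice, given orally (PO) or intravenously (IV). Plasma exposure (AUC normalized to dose, Cmax) was taken from the oral arms. Clearance and t1/2 were taken from the IV arms. F is oral bioavailability.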

Data set [3] is described as follows: Intrinsic clearance in human liver microsomes at […] preincubated for 5 mins followed by NADPH addition by LC-MS/MS analysis. It is filed as ADME. To be noted: read-out: CLH. On the technique in general: Microsomes from liver hold many membrane-bound enzymes, among them those of drug oxidation.
The test system of data set [4] is SJSA-1. Kind of data set: Antitumor activity against human SJSA1 cells xenografted in nude mouse assessed as tumor regression at 10 mg/kg, po qd administered for 2 weeks. It is filed as functional, organism-based. Details: dose 10 mg/kg.
The test system of data set [5] is SJSA-1. Kind of data set: Antiproliferative activity against human SJSA cells expressing wild-type p53 by MTT assay.
For data set [6], the system named is Mus musculus. Kind of data set: AUC/dose in C57 mouse at 5 mg/kg, po. The class given is ADME, organism-based, Plasma. Details: dose 5 mg/kg, route oral. To be noted: in vivo. The gist of the method:
as §1

Data set [7] is described as follows: Apparent terminal half life in C57 mouse at 2 mg/kg, iv. It is filed as ADME, organism-based. Details: dose 2 mg/kg, route intravenous. As to conditions: in vivo, read-out: betat1/2(app) (converted). The procedure, abridged: as §1
The subject of data set [8] is Mus musculus. Kind of data set: Toxicity in nude mouse xenografted with human SJSA1 cells assessed as body weight loss at 3 to 20 mg/kg, po qd administered for 2 weeks. It is filed as organism-based, SJSA-1. Details: dose 3-20 mg/kg, route oral. To be noted: in vivo, 336 h. For orientation: A xenograft is tissue or cells of one species grown in another, often human tumour cells in immunodeficient mice.

Data set [9] can be described thus: Total plasma clearance in C57 mouse at 2 mg/kg, iv. The class given is ADME, organism-based. Further details: dose 2 mg/kg, route intravenous. The procedure, abridged: as §1
The nature of data set [10]: Cmax in C57 mouse at 5 mg/kg, po. The class given is ADME, organism-based. Details: dose 5 mg/kg, route oral. To be noted: in vivo. The gist of the method:
as §1

Data set [11] deals with SJSA-1. Kind of data set: Antitumor activity against human SJSA1 cells xenografted in nude mouse assessed as tumor growth inhibition at 3 mg/kg, po qd administered for 2 weeks. The class given is functional, organism-based. Further details: dose 3 mg/kg.
A further data set concerns RKO. Kind of data set: Antiproliferative activity against human RKO cells expressing wild-type p53 by MTT assay. It is filed as functional, cell-based. The procedure, abridged:
(§2)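 MTT antiproliferation assay in human cancer lines: SJSA, HCT116 and RKO are wild-type p53; SW480 is mutant p53. IC50 came from one experiment run in duplicate.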

In another data set the test system is HCT-116. Kind of data set: Antiproliferative activity against human HCT116 cells expressing wild-type p53 by MTT assay. It is filed as functional, cell-based. The procedure, abridged: as §2
Data set [12] can be described thus: Oral bioavailability in C57 mouse at 10 mg/kg. It is filed as ADME, organism-based. As to conditions: in vivo. The gist of the method: as §1
A short description of data set [13]: Cmax in C57 mouse at 10 mg/kg, po. The class given is ADME, organism-based. Details: dose 10 mg/kg, route oral. As to conditions: in vivo. The gist of the method: as §1
Data set [14] in a line: Apparent terminal half life in C57 mouse at 2.5 mg/kg, iv. It is filed as ADME, organism-based. Details: dose 2.5 mg/kg, route intravenous. To be noted: in vivo, read-out: betat1/2(app) (converted). The procedure, abridged: as §1
The subject of data set [15] is Mus musculus. Kind of data set: AUC/dose in C57 mouse at 10 mg/kg, po. Details: dose 10 mg/kg, route oral. As to conditions: in vivo. It is filed as ADME, organism-based, Plasma. The gist of the method: as §1
The nature of data set [16]: Total plasma clearance in C57 mouse at 2.5 mg/kg, iv. It is filed as ADME, organism-based. Details: dose 2.5 mg/kg, route intravenous. The gist of the method:
as §1

The subject of data set [17] is SJSA-1. Kind of data set: Antitumor activity against human SJSA1 cells xenografted in nude mouse assessed as tumor regression at 6.25 mg/kg, po qd administered for 2 weeks. Details: dose 6.25 mg/kg. The class given is functional, organism-based.
Data set [18] can be described thus: Total plasma clearance in C57 mouse at 0.64 mg/kg, iv. The class given is ADME, organism-based. Further details: dose 0.64 mg/kg, route intravenous. The procedure, abridged: as §1
Data set [19] can be described thus: Oral bioavailability in C57 mouse at 25 mg/kg. It is filed as ADME, organism-based. To be noted: in vivo. The procedure, abridged: as §1
Data set [20] in a line: Cmax in C57 mouse at 25 mg/kg, po. It is filed as ADME, organism-based. Further details: dose 25 mg/kg, route oral. As to conditions: in vivo. The procedure, abridged:
as §1

For data set [21], the system named is Mus musculus. Kind of data set: AUC/dose in C57 mouse at 25 mg/kg, po. It is filed as ADME, organism-based, Plasma. Details: dose 25 mg/kg, route oral. To be noted: in vivo. The procedure, abridged: as §1
Data set [22] in a line: Apparent terminal half life in C57 mouse at 0.64 mg/kg, iv. To be noted: in vivo, read-out: betat1/2(app) (converted). It is filed as ADME, organism-based. Details: dose 0.64 mg/kg, route intravenous. The procedure, abridged: as §1

Calls of active or inactive are those of the source. The calls are words filed in the database; no cut-off is given here. Bounds are passed on as bounds.

As usually defined, the IC50 is the midpoint of a concentration-inhibition curve. A low value points to higher potency. Take `COc1cc(C(N)=O)ccc1NC(=O)[C@@H]1N[C@@H](CC(C)(C)C)[C@@]2(C(=O)Nc3cc(Cl)cnc32)[C@H]1c1cccc(Cl)c1F` (racemic): the IC50 turned out to be 5.9 µM with SW480 and 0.042 µM with SJSA-1 [1].

With `COc1cc(C(=O)O)ccc1NC(=O)[C@@H]1N[C@@H](CC(C)(C)C)[C@@]2(C(=O)Nc3ncccc32)[C@H]1c1cccc(Cl)c1F` (racemic), the IC50 in the data set on SW480 was greater than 30 µM; in the data set on SJSA-1 [1], 1.37 µM.

Take `COc1cc(C(=O)O)ccc1NC(=O)[C@@H]1N[C@@H](CC(C)(C)C)[C@@]2(C(=O)Nc3cc(Cl)cnc32)[C@H]1c1cccc(Cl)c1F` (racemic): the IC50 with SW480 is greater than 30 µM; with SJSA-1 [1], 0.061 µM.

For the molecule `COc1cc(C(=O)O)ccc1NC(=O)[C@@H]1N[C@@H](CC(C)(C)C)[C@@]2(C(=O)Nc3cc(Cl)ncc32)[C@H]1c1cccc(Cl)c1F` (racemic), the IC50 in the data set on SW480 was greater than 30 µM; with SJSA-1 [1], 0.043 µM.

As to `COc1cc(C(=O)O)ccc1NC(=O)[C@@H]1N[C@@H](CC(C)(C)C)[C@@]2(C(=O)Nc3nc(Cl)ncc32)[C@H]1c1cccc(Cl)c1F` (racemic), the 50% inhibitory concentration (IC50) in the data set on SW480 was greater than 30 µM; in the data set on SJSA-1 [1] it was 0.1 µM.

On to `COc1cc(C(N)=O)ccc1NC(=O)[C@@H]1N[C@@H](CC(C)(C)C)[C@@]2(C(=O)Nc3ccncc32)[C@H]1c1cccc(Cl)c1F` (racemic), for which the IC50 in the data set with SW480 amounted to 13.4 µM; with SJSA-1 [1], 2.11 µM.

With `COc1cc(C(N)=O)ccc1NC(=O)[C@@H]1N[C@@H](CC(C)(C)C)[C@@]2(C(=O)Nc3nc(Cl)ccc32)[C@H]1c1cccc(Cl)c1F` (racemic), the IC50 in the data set on SW480 came to 5.26 µM; in the data set with SJSA-1 [1], 0.067 µM.

Take `COc1cc(C(N)=O)ccc1NC(=O)C1NC(CC(C)(C)C)C2(C(=O)Nc3cc(Cl)sc32)C1c1cccc(Cl)c1F` (racemic): the IC50 in the data set with SW480 was determined as 7.87 µM; in the data set on SJSA-1 [1], 0.011 µM.

Regarding `COc1cc(C(=O)O)ccc1NC(=O)[C@@H]1N[C@@H](CC(C)(C)C)[C@@]2(C(=O)Nc3nc(Cl)ccc32)[C@H]1c1cccc(Cl)c1F` (racemic), the values for the IC50 in the data set on SW480 and with SJSA-1 [1] were 15.4 µM and 0.045 µM, respectively.

As usually defined, the bioavailability is the share of a dose that reaches the circulation, judged against a reference dose that is usually intravenous. Higher therefore signals good availability. Usually clearance stands for the rate of elimination divided by the concentration. A low value points to inefficient removal. For orientation: Cmax means the highest concentration seen after dosing. In the case of `COc1cc(C(N)=O)ccc1NC(=O)[C@@H]1N[C@@H](CC(C)(C)C)[C@@]2(C(=O)Nc3cc(Cl)ncc32)[C@H]1c1cccc(Cl)c1F`, in data set [2], the bioavailability amounted to 46%. Besides, in data set [3], the CLint scaled was 10.2 mL/min/kg. Besides, the outcome with SJSA-1 [4], in the data set on SJSA-1 [5], in the data set on RKO and in the data set on HCT-116 was Active. The same molecule gave an AUC/dose with Mus musculus [6] of 4.2 µg·h/mL/mg/kg. The half-life in [7] is 3 h. Moreover, the Activity entry in the data set on Mus musculus [8] is recorded as “Non-toxic”. The clearance in [9] was found to be 1.8 mL/min/kg. The peak level in data set [10] (Cmax) was 2100 ng/mL. For the same molecule, the TGI entry in the data set on SJSA-1 [11] was “Active”.

Regarding `COc1cc(C(N)=O)ccc1NC(=O)C1NC(CC(C)(C)C)C2(C(=O)Nc3cc(Cl)ncc32)C1c1cccc(Cl)c1F` (racemic), the IC50 in the data set with SW480 was 12.8 µM; in the data set with SJSA-1 [1], 0.014 µM.

On to `COc1cc(C(N)=O)ccc1NC(=O)[C@@H]1N[C@@H](CC(C)(C)C)[C@@]2(C(=O)Nc3nc(Cl)ncc32)[C@H]1c1cccc(Cl)c1F` (racemic), for which the IC50 turned out to be 10.7 µM in the data set with SW480 and 0.09 µM in the data set with SJSA-1 [1].

In turn, `COc1cc(C(N)=O)ccc1NC(=O)[C@@H]1N[C@@H](CC(C)(C)C)[C@@]2(C(=O)Nc3cc(Cl)sc32)[C@H]1c1cccc(Cl)c1F` yielded a bioavailability in [12] of 92%. Moreover, in data set [3], the CLint scaled was found to be 2 mL/min/kg. The outcome with SJSA-1 [4], in the data set with SJSA-1 [5], in the data set on RKO and in the data set on HCT-116 was Active. Further, the highest concentration (Cmax) in data set [13] amounted to 1300 ng/mL. Besides, the half-life in data set [14] was 3 h. The molecule further registered an AUC/dose in the data set on Mus musculus [15] of 1.5 µg·h/mL/mg/kg. Further, the Activity entry in the data set with Mus musculus [8] is recorded as “Non-toxic”. Also, the TGI entry in the data set with SJSA-1 [11] is “Active”. Besides, the clearance in [16] was found to be 9.9 mL/min/kg.

As for `COc1cc(C(=O)O)ccc1NC(=O)C1NC(CC(C)(C)C)C2(C(=O)Nc3cc(Cl)sc32)C1c1cccc(Cl)c1F` (racemic), the values for the IC50 in the data set on SW480 and with SJSA-1 [1] were 29.3 µM and 0.009 µM, respectively.

Regarding `COc1cc(C(=O)O)ccc1NC(=O)[C@@H]1N[C@@H](CC(C)(C)C)[C@@]2(C(=O)Nc3ccncc32)[C@H]1c1cccc(Cl)c1F` (racemic), the half-maximal inhibitory concentration (IC50) in the data set on SW480 is greater than 30 µM; in the data set on SJSA-1 [1], 22.7 µM.

Regarding `COc1cc(C(N)=O)ccc1NC(=O)[C@@H]1N[C@@H](CC(C)(C)C)[C@@]2(C(=O)Nc3cc(Cl)ccc32)[C@H]1c1cccc(Cl)c1F`, the IC50 in the data set with SW480 was determined as 5.19 µM; with SJSA-1 [1] it was 0.013 µM. For the same molecule, the result in the data set with SJSA-1 [17] was Active. Also, the CLint scaled in data set [3] worked out at 7.5 mL/min/kg. For the same molecule, the clearance in [18] was 5.8 mL/min/kg. For the same molecule, the bioavailability in data set [19] came to 92%. Moreover, in [20], the Cmax is 5800 ng/mL. In the data set on Mus musculus [21], the AUC/dose turned out to be 3.7 µg·h/mL/mg/kg. The half-life in data set [22] is 7.1 h.

For `COc1cc(C(=O)O)ccc1NC(=O)[C@@H]1N[C@@H](CC(C)(C)C)[C@@]2(C(=O)Nc3cc(Cl)sc32)[C@H]1c1cccc(Cl)c1F`, the bioavailability in data set [12] stood at 32%. This molecule also yielded a Cmax in data set [13] of 300 ng/mL. Further, the outcome with SJSA-1 [5], in the data set with RKO and in the data set with HCT-116 was Active. The half-life in data set [14] was 1.68 h. The same molecule had an AUC/dose in the data set on Mus musculus [15] of 0.08 µg·h/mL/mg/kg. In data set [16], this molecule yielded a clearance of 68.6 mL/min/kg.
